Efficacy and Activity data for 71 compounds are collected here from ChEMBL document CHEMBL3407471, “Development of potent inhibitors of pyocyanin production in Pseudomonas aeruginosa” (J Med Chem, 2015).

Experiment [1] relates to Pseudomonas aeruginosa. The experiment in a line: Inhibition of quorum sensing activity in wild-type Pseudomonas aeruginosa PA14 assessed as inhibition of pyocyanin production at 100 uM by spectrophotometry relative to control. It counts as functional. In outline: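 Wild-type P. aeruginosa PA14 cultures exposed to compound at 100 μM. Pyocyanin read as absorbance at 695 nm. Efficacy scaled so that wild-type pyocyanin level = 0% and absorbance equal to background medium = 100%.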

Experiment [2] has as its system Pseudomonas aeruginosa. Kind of experiment: Antimicrobial activity against wild-type Pseudomonas aeruginosa PA14. It counts as functional.

The source made the active and inactive calls. How the calls were made is not given here.

Consider `CCCCCCCCCCCCNC(=O)c1ccncc1`, for which, in experiment [1], the Efficacy was found to be 13%. Further, the result in experiment [2] was inactive.
For `O=C(CCCCCOc1ccc(F)cc1F)Nc1ccnc(C(F)(F)F)c1`, in that order: 49% and “inactive”.
For the compound `CCCCCCCCCCCC(=O)NCc1ccncc1`, in experiment [1], the Efficacy was 7.7%. Further, the outcome in experiment [2] was inactive.
In the same order, the values of `O=C(CCCCCOc1cccc(Br)c1)Nc1ccnc(Cl)c1` are 89% and “inactive”.
In the same order, the values of `O=C(CCCCOc1cccc(Br)c1)Nc1ccnc(C(F)(F)F)c1` are 95% and “inactive”.
On to `CCCCCCCCCCCC(=O)Nc1ccnc(C(F)(F)F)c1`, for which, in experiment [1], the Efficacy is given as 27%. Further, in experiment [2], the result was inactive.
In the same order, the values of `CCCCCCCCCCCC(=O)Nc1ccccn1` are 55% and “inactive”.
For `CCCCCCCCCCCCNC(=O)c1c[nH]c2ccccc12`, the Efficacy in experiment [1] turned out to be 4.4%. For the same compound, the outcome in experiment [2] was inactive.
In the same order, the values of `O=C(CCCOc1cccc(Br)c1)Nc1ccnc(F)c1` are 32% and “inactive”.
In the case of `CCCCCCCCCC(=O)CC(=O)Nc1ccccn1`, the Efficacy in experiment [1] is on record as 44%. In experiment [2], the result was inactive.
For `COc1cc(NC(=O)CCCCOc2cccc(Br)c2)ccn1`, in that order: 81% and “inactive”.
As for `Cc1cc(NC(=O)CCCCCOc2cccc(Br)c2)ccn1`, the Efficacy in experiment [1] was 80%. Further, the result in experiment [2] was inactive.
As for `CCCCCCCCCCCC(=O)Nc1ccc2oc3c(c2c1)CCCC3`, the Efficacy in experiment [1] is recorded as 6.1%. The result in experiment [2] was inactive.
For the compound `CCCCCCCCCCCC(=O)Nc1ccncn1`, the Efficacy in experiment [1] is on record as 55%. In experiment [2], the result was inactive.
In the same order, the values of `COc1cc(NC(=O)CCCCCCCOc2cccc(Br)c2)ccn1` are 60% and “inactive”.
For `O=C(CCCCCOc1cccc(Br)c1)Nc1ccncc1C(F)(F)F`, in that order: 15% and “inactive”.
`CCCCCCCCCCCC(=O)Nc1cc(C)nc2ccccc12`: the Efficacy in experiment [1] is -24%. Also, the outcome in experiment [2] was inactive.
In the case of `CCCCCCCCCCCC(=O)Nc1ncccn1`, in experiment [1], the Efficacy came out at 23%. Moreover, the outcome in experiment [2] was inactive.
In the same order, the values of `COc1cc(NC(=O)CCCOc2cccc(Br)c2)ccn1` are 20% and “inactive”.
In the same order, the values of `CCCCCCCCCCCC(=O)Nc1ccnc(C)c1` are -19% and “inactive”.
On to `O=C(CCCCCOc1cccc(Br)c1)Nc1ccncn1`, for which the Efficacy in experiment [1] was determined as 27%. In addition, the result in experiment [2] was inactive.
In the same order, the values of `O=C(CCCCCCc1cccc(F)c1)Nc1ccnc(C(F)(F)F)c1` are 96% and “inactive”.
For `O=C(CCCOc1cccc(Br)c1)Nc1ccnc(C(F)(F)F)c1`, in that order: 43% and “inactive”.
Take `CCCCCCCCCCCC(=O)OCc1ccncc1`: the Efficacy in experiment [1] is recorded as -15%. Further, the outcome in experiment [2] was inactive.
For `N#Cc1cccc(OCCCCCC(=O)Nc2ccnc(C(F)(F)F)c2)c1`, in that order: 0.48% and “inactive”.
In the same order, the values of `O=C(CCCCCOc1cccc(Br)c1)Nc1ccnc(F)c1` are 31% and “inactive”.
`O=C(CCCCCOc1cccc(Cl)c1)Nc1ccnc(C(F)(F)F)c1`: in experiment [1], the Efficacy is listed as 101%. Also, the outcome in experiment [2] was inactive.
In the same order, the values of `O=C(CCCCCOc1ccccc1O)Nc1ccnc(C(F)(F)F)c1` are 95% and “inactive”.
In the same order, the values of `O=C(CCCCCOc1ccccc1F)Nc1ccnc(C(F)(F)F)c1` are 78% and “inactive”.
In the same order, the values of `O=C(CCCCCCOc1cccc(Br)c1)Nc1ccnc(C(F)(F)F)c1` are 23% and “inactive”.
`O=C(CCCCCOc1ccc(Br)cc1)Nc1ccnc(C(F)(F)F)c1`: in experiment [1], the Efficacy was 88%. Besides, the outcome in experiment [2] was inactive.
For `CCCCCCCCCCCC(=O)O/N=C1\COc2ccccc21`, in that order: 12% and “inactive”.
In the same order, the values of `CCCCCCCCCCCC(=O)Nc1cnccn1` are -38% and “inactive”.
Regarding `O=C(CCCCC#Cc1cccc(F)c1)Nc1ccnc(C(F)(F)F)c1`, the Efficacy in experiment [1] is on record as 97%. Besides, the result in experiment [2] was inactive.
`CCCCCCCCCCCCNC(=O)Cc1c[nH]c2ccccc12`: in experiment [1], the Efficacy is listed as 0.6%. The result in experiment [2] was inactive.
In the same order, the values of `CCCCCCCCCCCC(=O)Nc1ccnc(Br)c1` are 34% and “inactive”.
On to `O=C(CCCCCOc1cccc(I)c1)Nc1ccnc(C(F)(F)F)c1`, for which the Efficacy in experiment [1] is listed as 95%. Also, in experiment [2], the outcome was inactive.
For `O=C(CCCCCNc1cccc(F)c1)Nc1ccnc(C(F)(F)F)c1`, in that order: 100% and “inactive”.
For `O=C(CCCOc1cccc(Br)c1)Nc1ccncc1`, in that order: 21% and “inactive”.
In the same order, the values of `CCCCCCCCCC(=O)CC(=O)Nc1ccnc(OC)c1` are 24% and “inactive”.
On to `O=C(CCCCCOc1cccc([N+](=O)[O-])c1)Nc1ccnc(C(F)(F)F)c1`, for which the Efficacy in experiment [1] is 39%. In experiment [2], the result was inactive.
As to `CCCCCCCCCCCC(=O)Nc1cccnc1`, the Efficacy in experiment [1] was 34%. The outcome in experiment [2] was inactive.
For `CCCCCCCCCCCC(=O)Nc1ccnc(OC)c1`, in that order: -5.1% and “inactive”.
In the same order, the values of `COc1cc(NC(=O)CCCCCCOc2cccc(Br)c2)ccn1` are 75% and “inactive”.
For the compound `O=C(CCCCCOc1cccc(Br)c1)Nc1cc(C(F)(F)F)cc(C(F)(F)F)c1`, the Efficacy in experiment [1] was 44%. Moreover, the outcome in experiment [2] was inactive.
In the same order, the values of `CCCCCCCCCCCC(=O)Nc1ccncc1` are 28% and “inactive”.
Consider `O=C(CCCCCOc1c(F)c(F)c(F)c(F)c1F)Nc1ccnc(C(F)(F)F)c1`, for which, in experiment [1], the Efficacy came out at 21%. In experiment [2], the result was inactive.
For `O=C(CCCCCOc1cccc(O)c1)Nc1ccnc(C(F)(F)F)c1`, in that order: 70% and “inactive”.
On to `CCCCCCCCCC(=O)CC(=O)Nc1ccc2c(c1)c1ccccc1n2CC`, for which, in experiment [1], the Efficacy amounted to 9.3%. The result in experiment [2] was inactive.
For `CCCCCCCCCC(=O)CC(=O)Nc1cccnc1`, in that order: 10% and “inactive”.
For `CCCCCCCCCCCCNC(=O)c1cc2ccccc2n1C`, in that order: -9.2% and “inactive”.
`CCCCCCCCCCCC(=O)Nc1ccncc1C(F)(F)F`: the Efficacy in experiment [1] was -17%. In addition, the result in experiment [2] was inactive.
Regarding `CCCCCCCCCCCC(=O)Nc1ccc2c(c1)c1ccccc1n2CC`, in experiment [1], the Efficacy was -1%. The outcome in experiment [2] was inactive.
In the same order, the values of `O=C(CCCCCOc1cccc(C(F)(F)F)c1)Nc1ccnc(C(F)(F)F)c1` are 59% and “inactive”.
In the same order, the values of `O=C(CCCCCOc1cccc(Br)c1)Nc1cccc(C(F)(F)F)c1` are 62% and “inactive”.
For `O=C(CCCCCOc1ccc(F)cc1)Nc1ccnc(C(F)(F)F)c1`, in that order: 54% and “inactive”.
`COc1cc(NC(=O)CCCCCOc2cccc(Br)c2)ccn1`: the Efficacy in experiment [1] came to 73%. For the same compound, the result in experiment [2] was inactive.
For `CCCCCCCCCCCC(=O)Nc1ccc2[nH]ccc2c1`, in that order: -11% and “inactive”.
For `O=C(CCCCCSc1cccc(F)c1)Nc1ccnc(C(F)(F)F)c1`, in experiment [1], the Efficacy is 94%. Besides, the result in experiment [2] was inactive.
For `CCCCCCCCCC(=O)CC(=O)Nc1ncccn1`, in that order: -0.51% and “inactive”.
For `CCCCCCCCCC(=O)CC(=O)Nc1ccncn1`, in that order: 64% and “inactive”.
For `COc1cc(NC(=O)CCCCCOc2cccc(Br)c2)ncn1`, in that order: 41% and “inactive”.
With `O=C(CCCCCOc1cccc(Br)c1)Nc1ccncc1`, the Efficacy in experiment [1] was 53%. Besides, the result in experiment [2] was inactive.
In the same order, the values of `O=C(CCCCCOc1ccccc1Br)Nc1ccnc(C(F)(F)F)c1` are 94% and “inactive”.
For the compound `COc1nccc(NC(=O)CCCCCOc2cccc(Br)c2)n1`, in experiment [1], the Efficacy was determined as 16%. Also, the result in experiment [2] was inactive.
For `Cc1cccc(OCCCCCC(=O)Nc2ccnc(C(F)(F)F)c2)c1`, in that order: 81% and “inactive”.
In the same order, the values of `CCCCCCCCCCCC(=O)Nc1c(F)c(F)nc(F)c1F` are -12% and “inactive”.
In the same order, the values of `COc1cc(NC(=O)CCCCCOc2cccc(Br)c2)nc(OC)n1` are 15% and “inactive”.
Regarding `CCCCCCCCCCCC(=O)N1CCN(c2ccncc2)CC1`, in experiment [1], the Efficacy is listed as -42%. The outcome in experiment [2] was inactive.
For `O=C(CCCCCOc1c(F)cccc1F)Nc1ccnc(C(F)(F)F)c1`, in that order: 66% and “inactive”.
For `CCCCCCCCCC(=O)CC(=O)Nc1cnccn1`, in that order: 21% and “inactive”.
